ChEMBL document CHEMBL1148285, “Pyridinium cationic lipids in gene delivery: a structure-activity correlation study” (J Med Chem, 2004)

Tested on: NCI-H23
Test: Transfection efficiency in NCI-H23 lung cancer cell line was determined.
Assay type: functional, cell-based
Conditions: Homo sapiens
Outline: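 Cationic lipid/cholesterol 1:1 liposomes hydrated in PBS and bath-sonicated (twice 15 min, 65–68 °C; DOTAP/Chol at 37 °C). Lipoplexes with pGL3 (SV40-luciferase) at 2:1 charge ratio, 30 min at 22 °C in Optimem. NCI-H23 cells in RPMI 1640/10% FBS, 20 000 cells/well seeded 24 h before. Exposed 1 h, then medium added for 24 h. Lysate luciferase measured by luminometer, protein by BCA. Triplicate or quadruplicate, mean ± 1 SD.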

Row | SMILES | Activity
1 | CCCCCCCCCCCCCC(=O)Oc1ccc(CC[n+]2c(C)cc(C)cc2C)cc1OC(=O)CCCCCCCCCCCCC | A
2 | CCCCCCCCCCCCCC(=O)OCC(COC(=O)CCCCCCCCCCCCC)[n+]1c(C)cc(C)cc1C | A
3 | CCCCCCCCCCCCCCCCCC(=O)Oc1ccc(CC[n+]2c(C)cc(C)cc2C)cc1OC(=O)CCCCCCCCCCCCCCCCC | A
4 | CCCCCCCCCCCC(=O)OCC(COC(=O)CCCCCCCCCCC)[n+]1c(C)cc(C)cc1C | A
5 | CCCCCCCCCCCCCCCC(=O)Oc1ccc(CC[n+]2c(C)cc(C)cc2C)cc1OC(=O)CCCCCCCCCCCCCCC | A
6 | CCCCCCCCCCCCCCCC(=O)OCC(COC(=O)CCCCCCCCCCCCCCC)[n+]1c(C)cc(C)cc1C | A
7 | CCCCCCCCCCCCCCCCCC(=O)OCC(COC(=O)CCCCCCCCCCCCCCCCC)[n+]1c(C)cc(C)cc1C | A
8 | CCCCCCCCCCCC(=O)Oc1ccc(CC[n+]2c(C)cc(C)cc2C)cc1OC(=O)CCCCCCCCCCC | A
9 | CCCCCCCC(=O)Oc1ccc(CC[n+]2c(C)cc(C)cc2C)cc1OC(=O)CCCCCCC | A
10 | CCCCCCCCCC(=O)Oc1ccc(CC[n+]2c(C)cc(C)cc2C)cc1OC(=O)CCCCCCCCC | A
